Experimental data published in article PMC12783166 (Clinical Pharmacokinetics, 2025).
“Also recorded” adds a separate entry of the source.

Tests used:
OATP1B1 = settings: cited from earlier work
[1] = Covariate evaluation of model-predicted 60 mg steady-state exposures; format: in vivo, human
Method in brief: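 Final population model predicted steady-state AUC24 and Cmax for 60 mg once daily in EM phase 2b/3, EM phase 3 and CM phase 3 patients. Covariates included renal function, age, sex, weight, race and comedication with BCRP inhibitors, BCRP substrates or statins. Each subgroup is given as a geometric mean ratio with 95% CI against its reference group.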

[2] = Individual predicted steady-state exposures; format: in vivo, human
Method in brief: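 Steady-state AUC24, Ctrough, Cmax and Cavg were derived from each individual's Bayesian post hoc estimates from the final three-compartment population PK model, with sequential zero-/first-order lagged absorption. Values are summarised per […] as mean (SD) and median (5th–95th percentile).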

[3] = model-predicted steady state, 60 mg daily

## C[C@@H]1[C@H](c2c(F)ccc(F)c2F)C[C@H](NC(=O)c2cnc3c(c2)C[C@@]2(C3)C(=O)Nc3ncccc32)C(=O)N1CC(F)(F)F [atogepant, Atogepant]
OATP1B1
  Transporter substrate status: substrate
[1]; model-predicted
  Effect of mild or moderate renal impairment on atogepant PK: no clinically relevant effect
[1]; [3]
  Change of Cmax with BCRP inhibitors: No change; also recorded: no impact
  Decrease of AUC24 with use of BCRP inhibitors: 1%
  Decrease of AUC24 with use of BCRP substrates: 3%
  Decrease of Cmax with use of BCRP substrates: 3%
  Increase of AUC24 with use of statins: 14%
  Increase of Cmax with use of statins: 13%
[1]; model-predicted, 60 mg daily, compared with reference groups
  Effect of age, BCRP inhibitors, BCRP substrates, statins, body weight, race, renal function and sex on steady-state AUC24 and Cmax: < 20%
[2]; ADVANCE EM, 10 mg QD
  Cavg, Mean (SD): 21.9 (14) ng/mL
  Cavg, Median (5th to 95th percentile): 19.3 (5.35–163) ng/mL
  Ctrough, Mean (SD): 3.24 (3.1) ng/mL
  Ctrough, Median (5th to 95th percentile): 2.62 (0.576–35.2) ng/mL
  Time above ½EC90 (4.2 ng/mL or 7 nM), Mean (SD): 18.1 (3.8) hr
  Time above ½EC90 (4.2 ng/mL or 7 nM), Median (5th to 95th percentile): 18.0 (8.00–24.0) hr
[2]; ADVANCE EM, 30 mg QD
  Cavg, Mean (SD): 76.1 (54) ng/mL
  Cavg, Median (5th to 95th percentile): 65.1 (19.0–466) ng/mL
  Ctrough, Mean (SD): 12.0 (16) ng/mL
  Ctrough, Median (5th to 95th percentile): 8.85 (2.02–202) ng/mL
  Time above ½EC90 (4.2 ng/mL or 7 nM), Mean (SD): 23.7 (1.2) hr
  Time above ½EC90 (4.2 ng/mL or 7 nM), Median (5th to 95th percentile): 24.0 (16.0–24.0) hr
[2]; ADVANCE EM, 60 mg QD
  Cavg, Mean (SD): 156 (94) ng/mL
  Cavg, Median (5th to 95th percentile): 134 (33.9–874) ng/mL
  Ctrough, Mean (SD): 23.8 (30) ng/mL
  Ctrough, Median (5th to 95th percentile): 18.4 (3.63–373) ng/mL
  Time above ½EC90 (4.2 ng/mL or 7 nM), Mean (SD): 24.0 (0.22) hr
  Time above ½EC90 (4.2 ng/mL or 7 nM), Median (5th to 95th percentile): 24.0 (21.5–24.0) hr
[2]; CGP-MD-01 EM, 10 mg QD
  Cavg, Mean (SD): 19.2 (6.7) ng/mL
  Cavg, Median (5th to 95th percentile): 19.3 (7.01–52.2) ng/mL
  Ctrough, Mean (SD): 2.80 (1.4) ng/mL
  Ctrough, Median (5th to 95th percentile): 2.58 (0.738–9.95) ng/mL
  Time above ½EC90 (4.2 ng/mL or 7 nM), Mean (SD): 17.8 (3.5) hr
  Time above ½EC90 (4.2 ng/mL or 7 nM), Median (5th to 95th percentile): 18.0 (9.00–24.0) hr
[2]; CGP-MD-01 EM, 30 mg BID
  Cavg, Mean (SD): 162 (85) ng/mL
  Cavg, Median (5th to 95th percentile): 132 (50.6–476) ng/mL
  Ctrough, Mean (SD): 60.7 (44) ng/mL
  Ctrough, Median (5th to 95th percentile): 44.5 (13.3–277) ng/mL
  Time above ½EC90 (4.2 ng/mL or 7 nM), Mean (SD): 12.0 (0.0) hr
  Time above ½EC90 (4.2 ng/mL or 7 nM), Median (5th to 95th percentile): 12.0 (12.0–12.0) hr
[2]; CGP-MD-01 EM, 30 mg QD
  Cavg, Mean (SD): 71.3 (36) ng/mL
  Cavg, Median (5th to 95th percentile): 66.2 (30.6–310) ng/mL
  Ctrough, Mean (SD): 11.2 (16) ng/mL
  Ctrough, Median (5th to 95th percentile): 8.97 (3.68–203) ng/mL
  Time above ½EC90 (4.2 ng/mL or 7 nM), Mean (SD): 24.0 (0.19) hr
  Time above ½EC90 (4.2 ng/mL or 7 nM), Median (5th to 95th percentile): 24.0 (21.5–24.0) hr
[2]; CGP-MD-01 EM, 60 mg BID
  Cavg, Mean (SD): 331 (200) ng/mL
  Ctrough, Mean (SD): 133 (140) ng/mL
  Ctrough, Median (5th to 95th percentile): 101 (26.1–972) ng/mL
  Time above ½EC90 (4.2 ng/mL or 7 nM), Mean (SD): 12.0 (0.0) hr
  Time above ½EC90 (4.2 ng/mL or 7 nM), Median (5th to 95th percentile): 12.0 (12.0–12.0) hr
[2]; CGP-MD-01 EM, 60 mg QD
  Cavg, Mean (SD): 152 (93) ng/mL
  Cavg, Median (5th to 95th percentile): 144 (39.5–992) ng/mL
  Ctrough, Mean (SD): 23.6 (30) ng/mL
  Ctrough, Median (5th to 95th percentile): 19.5 (5.07–335) ng/mL
  Time above ½EC90 (4.2 ng/mL or 7 nM), Mean (SD): 24.0 (0.0) hr
  Time above ½EC90 (4.2 ng/mL or 7 nM), Median (5th to 95th percentile): 24.0 (24.0–24.0) hr
[2]; ELEVATE EM, 60 mg QD
  Cavg, Mean (SD): 147 (75) ng/mL
  Cavg, Median (5th to 95th percentile): 138 (12.5–474) ng/mL
  Ctrough, Mean (SD): 15.4 (13) ng/mL
  Ctrough, Median (5th to 95th percentile): 13.4 (2.70–98.1) ng/mL
  Time above ½EC90 (4.2 ng/mL or 7 nM), Mean (SD): 23.9 (0.79) hr
  Time above ½EC90 (4.2 ng/mL or 7 nM), Median (5th to 95th percentile): 24.0 (17.5–24.0) hr
[2]; PROGRESS CM, 30 mg BID
  Cavg, Mean (SD): 157 (87) ng/mL
  Cavg, Median (5th to 95th percentile): 135 (33.1–571) ng/mL
  Ctrough, Mean (SD): 56.1 (43) ng/mL
  Ctrough, Median (5th to 95th percentile): 42.4 (8.87–269) ng/mL
  Time above ½EC90 (4.2 ng/mL or 7 nM), Mean (SD): 24.0 (0.0) hr
  Time above ½EC90 (4.2 ng/mL or 7 nM), Median (5th to 95th percentile): 24.0 (24.0–24.0) hr
[2]; PROGRESS CM, 60 mg QD
  Cavg, Mean (SD): 139 (85) ng/mL
